From ChEMBL document CHEMBL3098028, “Synthesis and in vitro and in vivo pharmacological evaluation of new 4-aminoquinoline-based compounds” (ACS Med Chem Lett, 2013)

Experiments:
[1] = tested on: Plasmodium falciparum; experiment: Antiplasmodial activity against chloroquine-resistant Plasmodium falciparum K1 after 24 hrs by [3H]hypoxanthine incorporation assay; type: functional, organism-based
Summary of the method: (§1)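 Antiplasmodial testing was done at the Swiss Tropical and Public Health Institute. Chloroquine, the reference drug, was tested as its diphosphate salt.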

[2] = tested on: Plasmodium falciparum; experiment: Antiplasmodial activity against chloroquine-resistant Plasmodium falciparum W2 after 24 hrs by [3H]hypoxanthine incorporation assay; type: functional, organism-based; summary of the method: as §1
[3] = tested on: Plasmodium falciparum; experiment: Antiplasmodial activity against chloroquine-sensitive Plasmodium falciparum 3D7 after 24 hrs by [3H]hypoxanthine incorporation assay; type: functional, organism-based; summary of the method: as §1
[4] = tested on: Plasmodium falciparum; experiment: Resistance index, ratio of IC50 for chloroquine-resistant Plasmodium falciparum K1 to IC50 for chloroquine-sensitive Plasmodium falciparum 3D7; type: functional
[5] = tested on: Plasmodium berghei; experiment: Antimalarial activity against Plasmodium berghei ANKA infected in C57BL/6 mouse assessed as reduction in parasitemia at 15 mg/kg, po qd for 4 days measured on day 7 by light microscopic analysis relative to control; type: functional; parameters: scale not given: the % may be the effect or the level left

Structure (SMILES)	IC50 [1] [nM]	IC50 [2] [nM]	IC50 [3] [nM]	Ratio IC50 [4]	Activity [5] [%]
CC(C)(C)n1nnnc1C(NCCCCNc1ccnc2cc(Cl)ccc12)c1ccccc1 (configuration not stated)	8	20	2	4	–
Clc1ccc2c(NCCNC(c3ccccc3)c3nnn[nH]3)ccnc2c1 (configuration not stated)	14900	–	–	–	–
COc1ccc(C(NCCNc2ccnc3cc(Cl)ccc23)c2nnn[nH]2)cc1 (configuration not stated)	13200	–	–	–	–
CCN(CC)CCCC(C)Nc1ccnc2cc(Cl)ccc12 (configuration not stated) [CHLOROQUINE]	–	–	–	–	90.6
